Among the data in ChEMBL document CHEMBL1124959, “Synthesis of peptidyl fluoromethyl ketones and peptidyl alpha-keto esters as inhibitors of porcine pancreatic elastase, human neutrophil elastase, and rat and human neutrophil cathepsin G” (J Med Chem, 1990) are Ki values, retold here.

Peptide text beside a SMILES is read from it. * marks the point of attachment. Dansyl = CN(C)c1cccc2c(S(=O)(=O)*)cccc12; MeOSuc = COC(=O)CCC(=O)*; Cbz = O=C(OCc1ccccc1)*; Boc = CC(C)(C)OC(=O)*; CF3 = FC(F)(F)*

One may read the Ki as the dissociation constant of the complex between target and ligand, obtained from inhibition or displacement. Read a high Ki as weaker binding.

Assay [1] deals with T1, Pancreatic elastase (Sus scrofa, UniProt P08419+P00772). The assay is described as follows: Binding affinity against porcine pancreatic Elastase. It is filed as protein assay. In short, it runs like this:
(§1)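 Porcine pancreatic elastase was followed spectrophotometrically at 410 nm, 37 °C, with Suc-Ala-Pro-Ala-p-nitroanilide in pH 8.0 buffer (0.1 M NaCl, 0.01 M HEPES, 0.01 M Tris, 0.1% PEG 6000). Paired runs were done: enzyme added last, or enzyme preincubated with inhibitor before substrate. Only data up to 10% substrate consumption were used. K_i* came from steady-state rates fitted to competitive inhibition.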

In assay [2] the target is T1, Pancreatic elastase. The assay is described as follows: Binding affinity for porcine Elastase. It is filed as protein assay. Summed up: as §1
Assay [3] has as its target T2, Neutrophil elastase (Homo sapiens, UniProt P08246).
T2 sequence (P08246 whole entry): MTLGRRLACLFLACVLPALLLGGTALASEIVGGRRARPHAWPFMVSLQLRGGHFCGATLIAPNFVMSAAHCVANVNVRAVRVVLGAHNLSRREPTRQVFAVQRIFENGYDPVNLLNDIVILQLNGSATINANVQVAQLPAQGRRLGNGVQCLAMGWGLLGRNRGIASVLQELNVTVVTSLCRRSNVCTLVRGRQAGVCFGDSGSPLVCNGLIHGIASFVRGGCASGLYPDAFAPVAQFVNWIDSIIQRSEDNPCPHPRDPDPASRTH
The assay is described as follows: Binding affinity against human Elastase for more active diasteriomer.

Assay [4] deals with T2, Neutrophil elastase. The assay is described as follows: Binding affinity against human Elastase for less active diasteriomer. Summed up:
(§2)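 Human neutrophil elastase purified from purulent sputum. Activity was read at 410 nm (p-nitroaniline) at 37 °C with MeO-Suc-Ala-Ala-Pro-Val-p-nitroanilide in 0.1 M NaCl, 0.01 M HEPES, 0.01 M Tris, 0.1% PEG 6000, pH 8.0, 1.25% DMSO. Paired assays were run, one adding enzyme last and one preincubating enzyme with inhibitor. Data were limited to ≤10% substrate use. Steady-state K_i* came from the competitive inhibition equation.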

Another assay has as its target T3, Cathepsin G (Homo sapiens, UniProt P08311).
T3 sequence (P08311 whole entry): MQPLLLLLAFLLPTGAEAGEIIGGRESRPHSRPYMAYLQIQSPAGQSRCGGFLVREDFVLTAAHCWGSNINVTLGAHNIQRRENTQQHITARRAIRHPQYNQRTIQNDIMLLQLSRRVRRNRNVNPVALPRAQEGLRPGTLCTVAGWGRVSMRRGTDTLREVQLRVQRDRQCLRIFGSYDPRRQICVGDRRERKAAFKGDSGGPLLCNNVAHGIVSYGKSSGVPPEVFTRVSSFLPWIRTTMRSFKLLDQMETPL
The assay is described as follows: Binding affinity against human Cathepsin G. Summed up:
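Cathepsin G came from neutrophil granule extracts of sputum or, for rat, peritoneal lavage, extracted in 1 M NaCl/0.1% Brij 35 acetate buffer, pH 5.5. K_i = [I]/(v0/v1 − 1), using equilibrium velocity when binding was slow.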

For assay [5], the target named is T2, Neutrophil elastase. The assay is described as follows: Binding affinity against human Neutrophil Elastase. Summed up:
as §2

A further assay has as its target Chymotrypsinogen B (Homo sapiens, UniProt P17538). The assay is described as follows: Binding affinity against alpha-chymotrypsin.
Assay [6] addresses T2, Neutrophil elastase. As to the kind of experiment: Binding affinity against human leukocyte Elastase.

Chymotrypsinogen B, sequence (P17538 34-164 limits assumed, other chains not shown): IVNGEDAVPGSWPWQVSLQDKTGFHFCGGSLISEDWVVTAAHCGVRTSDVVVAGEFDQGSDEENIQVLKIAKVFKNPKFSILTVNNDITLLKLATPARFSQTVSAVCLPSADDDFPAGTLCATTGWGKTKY
Chymotrypsinogen B, sequence (P17538 167-263 limits assumed, other chains not shown): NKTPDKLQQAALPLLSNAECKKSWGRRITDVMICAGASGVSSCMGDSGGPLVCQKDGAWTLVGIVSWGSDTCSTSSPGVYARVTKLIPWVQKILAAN

Consider `CC(=O)N1CCC[C@H]1C(=O)N[C@@H](C)C(=O)N1CCC[C@H]1C(=O)N[C@@H](C)C=O` (Ac-PAPA-aldehyde), for which the inhibitory constant (Ki) on Pancreatic elastase [1] was found to be 800 nM.

`COC(=O)CCC(=O)N[C@@H](C)C(=O)N[C@@H](C)C(=O)N1CCC[C@H]1C(=O)N[C@H](C(=O)C(=O)OC)C(C)C` returned an inhibition constant (Ki) on Pancreatic elastase [2] of 680 nM.

Regarding `CC(=O)N1CCC[C@H]1C(=O)N[C@@H](C)C(=O)N1CCC[C@H]1C(=O)N[C@@H](C)C(=O)C(F)(F)F` (Ac-PAPA-CF3), at Pancreatic elastase [2], the inhibition constant (Ki) is 240 nM.

In the case of `CC(C)[C@H](NC(=O)[C@@H]1CCCN1C(=O)[C@H](C)NC(=O)[C@H](C)NS(=O)(=O)c1cccc2c(N(C)C)cccc12)C(=O)C(F)(F)F` (Dansyl-AAPV-CF3), the Ki on Neutrophil elastase [3] is 6.3 nM; on Neutrophil elastase [4] it was 110 nM; on Cathepsin G it was > 600000 nM; at Pancreatic elastase [2], 88 nM.

Regarding `CC(=O)N1CCC[C@H]1C(=O)N[C@@H](C)C(=O)N1CCC[C@H]1C(=O)N[C@@H](C)C(=O)C(=O)O`, the Ki was determined as 66000 nM at Neutrophil elastase [5] and 690 nM at Pancreatic elastase [1].

As for `COC(=O)CCC(=O)N[C@H](Cc1ccccc1)C(=O)N1CCC[C@H]1C(=O)N[C@H](C(=O)C(F)(F)F)C(C)C`, the inhibition constant Ki at Pancreatic elastase [2] was determined as 28000 nM.

`COC(=O)CCC(=O)N[C@@H](C)C(=O)N[C@@H](C)C(=O)N1CCC[C@H]1C(=O)N[C@@H](Cc1ccccc1)C(=O)C(=O)OC` returned a Ki at Chymotrypsinogen B of 79 nM.

With `COC(=O)CCC(=O)NCCCC[C@H](NS(=O)(=O)C12CC3CC(CC(C3)C1)C2)C(=O)N1CCC[C@H]1C(=O)N[C@H](C(=O)C(F)(F)F)C(C)C`, on Pancreatic elastase [2], the Ki stood at 15 nM.

At Chymotrypsinogen B, `COC(=O)CCC(=O)N[C@@H](C)C(=O)N[C@@H](C)C(=O)N1CCC[C@H]1C(=O)N[C@@H](Cc1ccccc1)C(=O)C(F)(F)F` (MeOSuc-AAPF-CF3) showed an inhibition constant (Ki) of 17 nM.

On Cathepsin G, `COC(=O)CCC(=O)N[C@H](C(=O)N1CCC[C@H]1C(=O)N[C@@H](Cc1ccccc1)C(=O)C(=O)OC)C(C)C` showed an inhibition constant (Ki) of 1100 nM.

Regarding `COC(=O)C(=O)[C@H](C)NC(=O)[C@@H]1CCCN1C(=O)[C@H](C)NC(=O)[C@@H]1CCCN1C(C)=O`, at Pancreatic elastase [2], the inhibition constant (Ki) was found to be 29 nM.

On Cathepsin G, `COC(=O)CCC(=O)N[C@H](C(=O)N1CCC[C@H]1C(=O)N[C@@H](Cc1ccccc1)C(=O)C(F)(F)F)C(C)C` (MeOSuc-Val-Pro-Phe-CF3) registered an inhibition constant Ki of 3000 nM.

At Pancreatic elastase [2], `CCOC(=O)C(F)(F)C(=O)[C@@H](NC(=O)[C@@H]1CCCN1C(=O)[C@H](C)NC(=O)[C@H](C)NC(=O)CCC(=O)OC)C(C)C` returned an inhibition constant Ki of 9900 nM.

Compound `COC(=O)CCC(=O)N[C@@H](C)C(=O)N[C@@H](C)C(=O)N1CCC[C@H]1C(=O)N[C@H](C(=O)C(F)(F)F)C(C)C` (MeOSuc-AAPV-CF3) displayed a Ki on Pancreatic elastase [2] of 33 nM.

`CC(C)[C@H](NC(=O)[C@@H]1CCCN1C(=O)[C@H](Cc1ccccc1)NC(=O)OC(C)(C)C)C(=O)C(F)(F)F` (Boc-Phe-Pro-Val-CF3) had a Ki at Pancreatic elastase [2] of 1800 nM.

`CC(=O)N[C@@H](C)C(=O)N[C@@H](C)C(=O)N1CCC[C@H]1C(=O)N[C@@H](C)C(=O)C(F)(F)F` (Ac-AAPA-CF3): the inhibition constant Ki on Cathepsin G is > 800000 nM; at Pancreatic elastase [2] it was 150 nM.

`CC(C)[C@H](NC(=O)[C@@H]1CCCN1C(=O)[C@H](C)NC(=O)[C@H](C)NC(=O)OC(C)(C)C)C(=O)C(F)(F)F` (Boc-AAPV-CF3): the Ki on Pancreatic elastase [2] is 32 nM.

As to `CC(C)[C@H](NC(=O)[C@H](CCCCNC(=O)OCc1ccccc1)NC(=O)OCc1ccccc1)C(=O)N1CCC[C@H]1C(=O)N[C@H](C(=O)C(F)(F)F)C(C)C` (Cbz-K(Cbz)VPV-CF3), the inhibition constant Ki on Neutrophil elastase [6] is < 0.1 nM.

`CCOC(=O)C(=O)[C@H](C)NC(=O)[C@H](C)NC(=O)[C@H](C)NC(=O)[C@H](C)NC(=O)OCc1ccccc1` gave a Ki at Pancreatic elastase [2] of 140 nM.
